Results taken from ChEMBL document CHEMBL3616366, “Design, synthesis and biological activity of new amides derived from 3-methyl-3-phenyl-2,5-dioxo-pyrrolidin-1-yl-acetic acid” (Eur J Med Chem, 2015).
The source made the active and inactive calls.

Tests used:
Mus musculus [1] = experiment: Antinociceptive activity in albino CD-1 mouse assessed as reduction in licking and biting time during phase 2 at 97.51 mg/kg, ip administered 30 mins prior to formalin challenge measured between 25.0 to 30.0 mins relative to control; assay type: functional; parameters: scale not given: the % may be the effect or the level left
Mus musculus [2] = experiment: Neurotoxicity in albino CD-1 mouse assessed as motor performance by measuring time spent in chimney at 97.51 mg/kg, ip administered 30 mins prior to chimney test (reference value: 6.29 +/- 2.48 sec); assay type: toxicity, organism-based; settings: in vivo
Rattus norvegicus = organism: Rattus norvegicus; experiment: Displacement of [3H]BTX from voltage-sensitive sodium channel site2 in rat cerebral cortex at 100 uM measured after 60.0 mins by scintillation counting; assay type: tissue-based
Salmonella typhimurium [3] = experiment: Mutagenic activity in Salmonella typhimurium TA100 assessed as mutagenicity index at 40 ng/ml by Ames test; assay type: toxicity, organism-based; settings: salmonella enterica subsp. enterica serovar typhimurium
Outline: (§1)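 Ames TA100 liquid pre-incubation (minimal medium, 37 °C) and V. harveyi assay (BOSS medium, 30 °C); test at 40 ng/ml, triplicate. Mutagenic index = induced revertants / spontaneous revertants (DMSO control); M.I. ≥2 considered mutagenic.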

Vibrio harveyi [4] = experiment: Mutagenic activity in Vibrio harveyi BB7 assessed as mutagenicity index at 40 ng/ml; assay type: organism-based; settings: in vivo; outline: as §1
Vibrio harveyi [5] = experiment: Mutagenic activity in Vibrio harveyi BB7XM assessed as mutagenicity index at 40 ng/ml; assay type: organism-based; settings: in vivo; outline: as §1
Salmonella typhimurium [6] = experiment: Antimutagenic activity in Salmonella typhimurium TA100 assessed as inhibition of nitroquinoline-N-oxide-induced revertant colonies by Ames test; assay type: functional, Salmonella enterica subsp. enterica serovar Typhimurium
Outline: (§2)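 Revertants induced by 4-nitroquinoline-N-oxide (final 40 ng/ml) with versus without test compound; TA100 at 37 °C, V. harveyi strains at 30 °C in BOSS medium. Three independent repetitions; inhibition % = 100 − (R1/R2 × 100); 25–40% moderate, ≥40% strong.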

Vibrio harveyi [7] = experiment: Antimutagenic activity in Vibrio harveyi BB7 assessed as inhibition of nitroquinoline-N-oxide-induced revertant colonies; assay type: functional; outline: as §2
Vibrio harveyi [8] = experiment: Antimutagenic activity in Vibrio harveyi BB7XM assessed as inhibition of nitroquinoline-N-oxide-induced revertant colonies; assay type: functional; outline: as §2
Mus musculus [9] = experiment: Anticonvulsant activity in albino CD-1 mouse assessed as protection against maximal electroshock-induced seizure at 30 to 300 mg/kg, ip measured after 0.5 hrs; assay type: functional; settings: CD-1, ip, read-out: MED
Outline: (§3)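 Male CD-1 mice (16–26 g), compound suspended in 0.5% methylcellulose/water, i.p. at 30, 100, 300 mg/kg; four mice per group, each used once. Electroconvulsion by electrical stimulus 0.2 s at 50 Hz; protection scored at 0.5 and 2 h. Value is minimum dose showing activity.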

Mus musculus [10] = experiment: Anticonvulsant activity in albino CD-1 mouse assessed as protection against maximal electroshock-induced seizure at 30 to 300 mg/kg, ip measured after 2.0 hrs; assay type: functional; settings: for minimal effective dose: CD-1, ip, read-out: MED; outline: as §3
Mus musculus [11] = experiment: Anticonvulsant activity in albino CD-1 mouse assessed as protection against subcutaneous pentylenetetrazole-induced seizure at 30 to 300 mg/kg, ip measured after 0.5 hrs; assay type: functional
Outline: (§4)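 Male CD-1 mice given compound i.p. (0.5% methylcellulose suspension) at 30, 100, 300 mg/kg, four per group; pentylenetetrazole 85 mg/kg s.c. at 0.5 or 2 h. Absence of clonic convulsions (≥5 s) over 30 min observation counts as protection. Minimum active dose reported.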

Mus musculus [12] = experiment: Anticonvulsant activity in albino CD-1 mouse assessed as protection against subcutaneous pentylenetetrazole-induced seizure at 30 to 300 mg/kg, ip measured after 2.0 hrs; assay type: functional; outline: as §4
Mus musculus [13] = experiment: Neurotoxicity in albino CD-1 mouse assessed as motor impairment at 30 to 300 mg/kg mg/kg, ip measured after 0.5 hrs by rotarod test; assay type: toxicity, organism-based; settings: in vivo
Outline: (§5)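 Rotarod in male CD-1 mice at 0.5 and 2 h after i.p. 30, 100 or 300 mg/kg (methylcellulose suspension); motor impairment = inability to keep balance on rod turning at 10 rpm for at least 1 min. Minimum neurotoxic dose reported.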

Mus musculus [14] = experiment: Neurotoxicity in albino CD-1 mouse assessed as motor impairment at 30 to 300 mg/kg mg/kg, ip measured after 2 hrs by rotarod test; assay type: toxicity, organism-based; settings: in vivo; outline: as §5
Mus musculus [15] = experiment: Anticonvulsant activity in ip dosed albino CD-1 mouse assessed as protection against maximal electroshock-induced seizure; assay type: functional; settings: CD-1, ip
Outline: (§6)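 Quantitative work at time of peak effect previously estimated in screening; groups of six mice given various i.p. doses until ≥3 points within 10–90% seizure protection (MES or scPTZ) or minimal motor impairment on rotarod (10 rpm, failure to hold ≥1 min).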

Mus musculus [16] = experiment: Anticonvulsant activity in ip dosed albino CD-1 mouse assessed as protection against maximal electroshock-induced seizure measured as time to peak effect; assay type: functional; outline: as §6
Mus musculus [17] = experiment: Anticonvulsant activity in ip dosed albino CD-1 mouse assessed as protection against subcutaneous pentylenetetrazole-induced seizure measured as time to peak effect; assay type: functional; outline: as §6
[18] = Neurotoxicity in ip dosed albino CD-1 mouse assessed as motor impairment by rotarod test; assay type: toxicity, organism-based; settings: in vivo; outline: as §6
[19] = Protective index, ratio of TD50 for neurotoxicity in ip dosed albino CD-1 mouse to ED50 for anticonvulsant activity in ip dosed maximal electoshock-induced seizure albino CD-1 mouse model; assay type: toxicity, organism-based; settings: in vivo, read-out: Ratio TD50/ED50
Outline: (§7)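 Protective index computed as TD50 (rotarod) divided by ED50 (MES or scPTZ), both from probit analysis on groups of six i.p.-dosed mice.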

Mus musculus [20] = experiment: Anticonvulsant activity in ip dosed albino CD-1 mouse assessed as protection against 6 Hz current-induced seizure measured after 0.5 hrs; assay type: functional; settings: CD-1, ip, read-out: MED
Outline: (§8)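 6-Hz psychomotor test: corneal stimulation 32 mA, 0.2 ms monopolar rectangular pulses at 6 Hz for 3 s, mice restrained then released to observation cage. Protected if normal exploratory behaviour resumes within 10 s. Doses 30, 100, 300 mg/kg i.p.; read at 0.5 and 2 h; minimum active dose.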

Mus musculus [21] = experiment: Anticonvulsant activity in ip dosed albino CD-1 mouse assessed as protection against 6 Hz current-induced seizure measured after 2.0 hrs; assay type: functional; outline: as §8
Mus musculus [22] = experiment: Antinociceptive activity in albino CD-1 mouse assessed as reduction in licking and biting time during phase 1 at 97.51 mg/kg, ip administered 30 mins prior to formalin challenge relative to control; assay type: functional; parameters: scale not given: the % may be the effect or the level left
Mus musculus [23] = experiment: Antinociceptive activity in albino CD-1 mouse assessed as reduction in licking and biting time during phase 2 at 97.51 mg/kg, ip administered 30 mins prior to formalin challenge measured between 15.0 to 30.0 mins relative to control; assay type: functional; parameters: scale not given: the % may be the effect or the level left
Mus musculus [24] = experiment: Antinociceptive activity in albino CD-1 mouse assessed as reduction in licking and biting time during phase 2 at 97.51 mg/kg, ip administered 30 mins prior to formalin challenge measured between 15.0 to 20.0 mins relative to control; assay type: functional; parameters: scale not given: the % may be the effect or the level left
Mus musculus [25] = experiment: Antinociceptive activity in albino CD-1 mouse assessed as reduction in licking and biting time during phase 2 at 97.51 mg/kg, ip administered 30 mins prior to formalin challenge measured between 20.0 to 25.0 mins relative to control; assay type: functional; parameters: scale not given: the % may be the effect or the level left
Mus musculus [26] = experiment: Antinociceptive activity in albino CD-1 mouse assessed as reduction in licking and biting time during phase 2 at 114.68 mg/kg, ip administered 30 mins prior to formalin challenge measured between 25.0 to 30.0 mins relative to control; assay type: functional; parameters: scale not given: the % may be the effect or the level left
Mus musculus [27] = experiment: Neurotoxicity in albino CD-1 mouse assessed as motor performance by measuring time spent in chimney at 114.68 mg/kg, ip administered 30 mins prior to chimney test (reference value: 6.29 +/- 2.48 sec); assay type: toxicity, organism-based; settings: in vivo
Mus musculus [28] = experiment: Anticonvulsant activity in ip dosed albino CD-1 mouse assessed as protection against subcutaneous pentylenetetrazole-induced seizure; assay type: functional; outline: as §6
[29] = Protective index, ratio of TD50 for neurotoxicity in ip dosed albino CD-1 mouse to ED50 for anticonvulsant activity in ip dosed subcutaneous pentylenetetrazole-induced seizure albino CD-1 mouse model; assay type: toxicity, organism-based; settings: in vivo, read-out: Ratio TD50/ED50; outline: as §7
Mus musculus [30] = experiment: Antinociceptive activity in albino CD-1 mouse assessed as reduction in licking and biting time during phase 1 at 114.68 mg/kg, ip administered 30 mins prior to formalin challenge relative to control; assay type: functional; parameters: scale not given: the % may be the effect or the level left
Mus musculus [31] = experiment: Antinociceptive activity in albino CD-1 mouse assessed as reduction in licking and biting time during phase 2 at 114.68 mg/kg, ip administered 30 mins prior to formalin challenge measured between 15.0 to 30.0 mins relative to control; assay type: functional; parameters: scale not given: the % may be the effect or the level left
Mus musculus [32] = experiment: Antinociceptive activity in albino CD-1 mouse assessed as reduction in licking and biting time during phase 2 at 114.68 mg/kg, ip administered 30 mins prior to formalin challenge measured between 15.0 to 20.0 mins relative to control; assay type: functional; parameters: scale not given: the % may be the effect or the level left
Mus musculus [33] = experiment: Neurotoxicity in albino CD-1 mouse assessed as motor performance by measuring time spent in chimney at 104.11 mg/kg, ip administered 2.0 hrs prior to chimney test (reference value: 6.29 +/- 2.48 sec); assay type: toxicity, organism-based; settings: in vivo
Mus musculus [34] = experiment: Antinociceptive activity in albino CD-1 mouse assessed as reduction in licking and biting time during phase 1 at 104.11 mg/kg, ip administered 2.0 hrs prior to formalin challenge relative to control; assay type: functional; parameters: scale not given: the % may be the effect or the level left
Mus musculus [35] = experiment: Antinociceptive activity in albino CD-1 mouse assessed as reduction in licking and biting time during phase 2 at 104.11 mg/kg, ip administered 2.0 hrs prior to formalin challenge measured between 15.0 to 30.0 mins relative to control; assay type: functional; parameters: scale not given: the % may be the effect or the level left
Mus musculus [36] = experiment: Antinociceptive activity in albino CD-1 mouse assessed as reduction in licking and biting time during phase 2 at 104.11 mg/kg, ip administered 2.0 hrs prior to formalin challenge measured between 15.0 to 20.0 mins relative to control; assay type: functional; parameters: scale not given: the % may be the effect or the level left
Mus musculus [37] = experiment: Antinociceptive activity in albino CD-1 mouse assessed as reduction in licking and biting time during phase 2 at 104.11 mg/kg, ip administered 2.0 hrs prior to formalin challenge measured between 20.0 to 25.0 mins relative to control; assay type: functional; parameters: scale not given: the % may be the effect or the level left

Compound | inhibition (Rattus norvegicus) [%] | minimal effective dose (Mus musculus [9]) [mg/kg] | minimal effective dose (Mus musculus [10]) [mg/kg] | MED (Mus musculus [11]) | MED (Mus musculus [12]) | MTC (Mus musculus [13]) [mg/kg] | MTC (Mus musculus [14]) [mg/kg] | ED50 (Mus musculus [15]) [mg/kg] | Time (Mus musculus [16]) [h] | Time (Mus musculus [17]) [h] | TD50 [18] [mg/kg] | selectivity ratio [19] | minimal effective dose (Mus musculus [20]) [mg/kg] | further results
COc1ccccc1N1CCN(C(=O)CN2C(=O)CC(C)(c3ccccc3)C2=O)CC1 (stereo not drawn) | 44.6 | 100 | 300 | inactive | inactive | 300 | 300 | 97.5 | 0.5 | 0.5 | 240 | 2.46 | 100 | Activity (Mus musculus [1]): 98%; Time (Mus musculus [2]): 8.43 s; Activity_index (Salmonella typhimurium [3]): 0.6; Activity_index (Vibrio harveyi [4]): 1.2; Activity_index (Vibrio harveyi [5]): 0.9; inhibition (INH) (Salmonella typhimurium [6]): 42%; inhibition (INH) (Vibrio harveyi [7]): 45%; inhibition (INH) (Vibrio harveyi [8]): 51%; MED (Mus musculus [21]): inactive; Activity (Mus musculus [22]): 85.5%; Activity (Mus musculus [23]): 99.3%; Activity (Mus musculus [24]): 100%; Activity (Mus musculus [25]): 100%
CC1(c2ccccc2)CC(=O)N(CC(=O)N2CCN(c3ccccc3F)CC2)C1=O (stereo not drawn) | 56.1 | 100 |  |  |  | 300 | 300 | 115 | 0.5 | 0.5 | 302 | 2.64 |  | Activity (Mus musculus [26]): 81%; Time (Mus musculus [27]): 6.5 s; MED (Mus musculus [10]): inactive; minimal effective dose (Mus musculus [11]; CD-1, 0.5 h, read-out: MED): 100 mg/kg; minimal effective dose (Mus musculus [12]; CD-1, 2 h, read-out: MED): 300 mg/kg; ED50 (Mus musculus [28]): 97.1 mg/kg; selectivity ratio [29]: 3.11; Activity (Mus musculus [30]): 73.3%; Activity (Mus musculus [31]): 87.1%; Activity (Mus musculus [32]): 98%
CC1(c2ccccc2)CC(=O)N(CC(=O)N2CCN(c3ccc(F)cc3)CC2)C1=O (stereo not drawn) |  | 100 | 100 | inactive | inactive | 300 | 300 | 104 | 2 | 2 | 248 | 2.37 | 300 | Time (Mus musculus [33]): 6.14 s; minimal effective dose (Mus musculus [21]; CD-1, ip, read-out: MED): 300 mg/kg; Activity (Mus musculus [34]): 60%; Activity (Mus musculus [35]): 82.3%; Activity (Mus musculus [36]): 95%; Activity (Mus musculus [37]): 95%
